Bioassay records: PubChem BioAssay, several laboratories
NRP1-CendR mod: modulators of CendR peptide binding to NRP-1, primary screen, biochemical, fluorescence polarization, uHTS. Neuropilin-1 (Homo sapiens), O14786. FAM-RPARPAR peptide binding to NRP-1. inhibition, % at 25 µM. 0.85% of 360,000 active;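 active means inhibition or corrected inhibition above about 18%, plus a signal ratio from 0.5 to 1.5, limit read from the data, passing the limit was not always enough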
sPLA2-III inh: human group III sPLA2 inhibitors, primary screen, biochemical, QFRET, BODIPY PC-A2 liposome substrate | Group 3 secretory phospholipase A2 (Homo sapiens), Q9NZ20 | 0.56% of 370,000 active | inhibition, % at 12.2 µM | QFRET BODIPY PC-A2 liposome hydrolysis, fluorescence;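 active means inhibition above mean plus 3 SD of compounds lying within the high and low control bounds, cut at about 19% in these data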;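 further: 0% = median of test compound wells and 100% = no enzyme DMSO wells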
Target sequence (Q9NZ20 whole entry, looked up): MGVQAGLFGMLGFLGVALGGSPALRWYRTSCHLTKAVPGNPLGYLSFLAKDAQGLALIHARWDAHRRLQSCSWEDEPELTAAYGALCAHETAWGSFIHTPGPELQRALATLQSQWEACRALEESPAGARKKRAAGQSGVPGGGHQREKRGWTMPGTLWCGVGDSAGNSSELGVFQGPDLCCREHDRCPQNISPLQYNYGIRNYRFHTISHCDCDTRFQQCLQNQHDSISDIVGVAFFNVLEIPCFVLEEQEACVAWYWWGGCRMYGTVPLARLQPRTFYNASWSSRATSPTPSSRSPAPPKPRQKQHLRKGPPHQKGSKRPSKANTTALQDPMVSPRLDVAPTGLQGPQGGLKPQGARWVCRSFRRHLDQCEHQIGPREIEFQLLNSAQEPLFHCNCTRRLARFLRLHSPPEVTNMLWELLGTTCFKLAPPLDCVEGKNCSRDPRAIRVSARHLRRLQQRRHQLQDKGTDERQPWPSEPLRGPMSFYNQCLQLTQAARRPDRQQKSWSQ
HTR2A ag: mouse Htr2a agonists via beta-arrestin recruitment, primary screen, cell-based, luminescence; 5-hydroxytryptamine receptor 2A (Mus musculus), P35363; activation, % at 7.6 µM; CHO-K1 mHTR2A beta-arrestin complementation; percent of 30 µM serotonin response; 0.66% of 360,000 active;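 active means activation above a run cutoff, the mean activation of all tested compounds plus 3 SD, cut at about 14% in these data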;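 further: 0% = plate median of compound wells and 100% = 30 µM serotonin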
Arrestin-AP2 inh: inhibitors of beta-arrestin/AP2 binding, primary screen, biochemical, GPCR trafficking, flow cytometry. inhibition, % at 10 µM. AID 504490, 2011. FITC-arrestin peptide / GST-AP2 beads; AP2 beta2 appendage carries R879A mutation. beta-arrestin 1 C-terminal peptide binding to AP2 beta2-adaptin appendage (human). 0.31% of 340,000 active;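 active means inhibition above a set limit, near 3 SD of compounds lacking own fluorescence, cut at about 54% in these data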;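 further: plate controls were DMSO wells for no effect and 5 µM unlabelled arrestin peptide for full effect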
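System: GST-AP2 R879A glutathione beads; medium: PBS, Tween 20 0.05%, BSA 0.1%; reagent: fluorescein-tagged arrestin peptide at 50 nM final; schedule: pre-incubation 12 min, peptide binding 1 h, room temperature; detection: flow cytometry, FL1 (488/535 nm); read-out: inhibition as reduced fluorescein signal on beads, percent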
M18AAP inhibitor: PfM18AAP inhibitors, malaria aminopeptidase, primary screen, biochemical, QFRET, recombinant enzyme. M18 aspartyl aminopeptidase (Plasmodium falciparum 3D7). inhibition, % at 7.35 µM. H-Glu-NHMec fluorogenic cleavage. 1.2% of 290,000 active;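 active means inhibition above the campaign mean inhibition over all tested compounds plus 3 SD, cut at about 28% in these data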;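 further: 0% = plate median of test compound wells and 100% = 2 mM ZnCl2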
Lipid droplet: inhibitors of hepatocyte lipid droplet formation, primary screen, imaging, high-throughput imaging, BODIPY stain | AML12 mouse hepatocytes, oleate lipid droplets | inhibition, % at 6.5 µM | 0.4% of 240,000 active;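 active means lipid droplet intensity inhibited by at least 50%, with more than 500 cells counted; inconclusive means wells with under 300 cells, treated as cytotoxic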
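Assay system: AML12 hepatocytes (mouse); Probe or stimulus: oleic acid at 100 µM to induce lipid droplet formation; Dosing: compound at 6.5 µM only; Schedule: compound with oleate, overnight; Detection: fluorescence imaging, 20x objective, two fields per well; Measure: % inhibition of lipid droplet signal.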
Hep lipid conf: hepatocyte lipid droplet accumulation inhibitors, confirmation, imaging, AML12 mouse hepatocytes, single concentration, high-content | shares compounds with Lipid droplet | BODIPY lipid droplet imaging; droplets induced with 100 µM oleic acid | inhibition, % at 5.2 µM | 65% of 870 active | AID 463183, 2010;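 active means inhibition of lipid droplet metric at least 50%, with more than 300 cells in each of four replicates; inconclusive means wells under 300 cells, flagged as toxic or low count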;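 further: plate controls were DMSO with oleic acid for no effect and 5 µM Triacsin-C for full effect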
AML12 cytotox: AML12 hepatocyte cytotoxicity, counter-screen for hepatic lipid droplet formation project, imaging, DAPI nuclear morphology imaging. shares compounds with Lipid droplet. AML12 mouse hepatocytes; hits give high values; cells fed 100 µM oleate overnight. 3% of 870 active. z-score at 5 µM; in the data active means z-score above about 6.3;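 further: compound exposure lasted overnight at 37 °C before fixation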
AML12 tox ATP: AML12 hepatocyte cytotoxicity, confirmation, cytotoxicity control for hepatic lipid droplet formation project, cell-based, single concentration | shares compounds with Lipid droplet | 530 tested, under 10 active | cytotoxicity, % at 50 µM | AML12 mouse hepatocyte viability, ATP luminescence; cells loaded with 100 µM oleic acid;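 active means cytotoxicity above 50% in each of four replicates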;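 further: compound exposure lasted overnight at 37 °C before the ATP read; 0% = DMSO-treated cells and 100% = wells with no cells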
* marks the source's active call; other numbers are inactive results; ? = inconclusive; . = no result given. Sampled rows, rich in hits. Any-hit rate of the full collection: about 3.3%.

SMILES	NRP1-CendR mod	sPLA2-III inh	HTR2A ag	Arrestin-AP2 inh	M18AAP inhibitor	Lipid droplet	Hep lipid conf	AML12 cytotox	AML12 tox ATP
COc1cccc(/C=C/C(=O)NCCc2ccc(OC)c(OC)c2)c1	-2	17	1	3	-4	54*	49	0.058	.
CCOC(=O)NC1c2ccccc2Oc2ccccc21	-9	9	-4	0	-12	7	.	.	.
COc1ccc(OC)c(CNC(=O)CCCc2cn(C)c3ccccc23)c1	14	5	-5	14	4	82*	96*	0.28	.
C[C@@H]1ON(C)[C@H]2C[C@H]3c4[nH]c5c(-c6ccc(C(F)(F)F)cc6)cccc5c4CCN3C(=O)[C@@H]12	.	-4	.	.	.	.	.	.	.
Cc1ccc(-c2cc(-c3c(C)nn(C)c(=O)c3N)[nH]n2)cc1	0	1	3	-5	5	56*	79*	-0.36	.
CC(C)n1c(CNC(=O)c2ccccc2)nc2ccccc21	7	9	-3	-1	2	21	.	.	.
CCC(C)NCCOc1ccc(C(C)(C)c2ccccc2)cc1 (stereo not given)	-3	7	-8	6	13	51*	28	-0.5	.
Cc1ccc(-c2nnc(OCc3cccnc3)c3ccccc23)cc1	-9	-6	-1	19	1	67*	86*	0.77	15
CC(C)C(C)(C#N)NC(=O)CSc1nc2scc(-c3ccc(F)cc3)c2c(=O)n1Cc1ccccc1 (stereo not given)	-7	-11	-6	-6	10	105*	113*	-0.29	.
O=C(CSc1nnc(CNc2ccc(Cl)cc2)n1Cc1ccccc1)NCc1ccco1	-1	-26	-7	9	18	.	.	.	.
COc1ccc(CCNC(=O)c2ccc(CNc3nc(=S)[nH]c4ccccc34)cc2)cc1OC	-4	-7	2	13	0	52*	101*	-0.26	14
Cc1ccc(-c2cc(C(=O)NC3=NCCS3)c3cc(Br)ccc3n2)o1	.	.	.	.	0	107*	4	-0.45	.
Oc1ccc(N=Nc2cccc(C(F)(F)F)c2)cc1C=Nc1ccc(N2CCOCC2)cc1	9	1	-3	49	0	58*	41	-0.23	.
CC1CCN(CC(=O)Nc2ccccc2C(=O)c2ccccc2)CC1	16	-7	-8	-10	0	-10	.	.	.
Cc1ccc(NC(=O)CN(C)S(=O)(=O)c2cccs2)c(Br)c1	9	-8	-13	-7	-2	63*	20	-0.33	.
O=C(Nc1ccc(F)cc1)OCCN1CCN(Cc2ccccc2)CCC1=O	-16	-7	-2	10	-8	-4	.	.	.
Cc1ccccc1C(=O)NC1CCN(Cc2nnnn2C2CCCC2)CC1	1	7	-3	5	7	63*	31	-0.19	.
Cc1noc(C)c1NC(=O)N(C)C[C@H]1OCc2cn(nn2)CCCC(=O)N([C@H](C)CO)C[C@@H]1C	.	7	.	.	.	.	.	.	.
Cc1ccc(OCC(=O)NCc2ccc3c(c2)OCO3)c([N+](=O)[O-])n1	-5	1	0	3	-5	58*	21	-0.92	.
CCC(CCC(=O)Nc1nncs1)C(=O)O (stereo not given)	.	.	.	.	-4	8	.	.	.
CN(C(=O)CSc1cc(C(=O)c2nccn2C)c2ccccc2n1)c1ccccc1	9	-10	1	-5	-3	81*	-16	-0.019	.
CC(C)CCN1C(=O)CSCC1(C)C(=O)Nc1ccc2c(c1)OCCO2 (stereo not given)	6	1	1	.	.	.	.	.	.
CN(CC(=O)Nc1sccc1C(N)=O)S(=O)(=O)c1ccc(Cl)cc1	-27	5	-2	-3	.	.	.	.	.
Cc1cc(OCC(=O)OCC(=O)NCC2CCCO2)ccc1Cl (stereo not given)	0	5	-1	2	.	.	.	.	.
COc1ccc(OC)c(/C=C/C(=O)N(C)CC(=O)Nc2cc(C)ccc2C)c1	-12	-3	-1	5	1	60*	95*	-0.07	10
SMILES	NRP1-CendR mod	sPLA2-III inh	HTR2A ag	Arrestin-AP2 inh	M18AAP inhibitor	Lipid droplet	Hep lipid conf	AML12 cytotox	AML12 tox ATP
CCC(C)(C)NC(=O)C(c1ccc(OC)cc1)N(CC1CCCO1)C(=O)CCC(=O)Nc1cc(C)on1 (stereo not given)	-3	4	5	1	4	79*	91*	-0.48	11
Cc1ccc(-n2c(SCC(=O)Nc3ccc4c(c3)OCCO4)nnc2-c2ccccn2)cc1	.	-3	.	.	.	.	.	.	.
CCOc1ccc(CCNC(=O)CCc2nnc3ccc(N4CCOCC4)nn23)cc1	-3	-5	-1	-6	7	6	.	.	.
COC(=O)[C@]12C[C@H](CC(=O)N3CCOCC3)C(=O)N(Cc3ccccc3)C1=C[C@H](C(C)(C)C)O[C@@H]2C	.	1	.	.	.	.	.	.	.
CCn1c(SCC(=O)Nc2ccc(F)cc2)nnc1C1CC1	-3	3	3	2	-2	-6	.	.	.
Nc1ncnc2c1ncn2[C@@H]1O[C@H](C(=O)N2CCN(c3ccc(Cl)cn3)CC2)[C@@H](O)[C@H]1O	-3	6	-2	.	.	.	.	.	.
Cc1ccccc1C(=O)n1ccc2ccc(-c3ccc4ccn(Cc5ccc(C#N)cc5)c4c3)cc21	.	15	.	.	.	.	.	.	.
CCn1nc(C(=O)OCC(=O)c2c[nH]c3ccccc23)c2ccccc2c1=O	-7	-18	3	-10	-8	.	.	.	.
C/C(=C\c1cccc(Cl)c1Cl)C(=O)c1c(C)cc(C)[nH]c1=O	-6	-10	1	-3	1	52*	27	0.23	.
CCCCOc1ccc(C(=O)Nc2cc(C)c(OCC(=O)N3CCOCC3)c(C)c2)cc1	8	-16	-3	9	-6	93*	96*	0.34	45
